From ChEMBL document CHEMBL1147862, “Studies on synthesis and pharmacological activities of 3,6-disubstituted-1,2,4-triazolo[3,4-b]-1,3,4-thiadiazoles and their dihydro analogues” (2007)

Assays:
Format in all cases: functional
Mus musculus [1] = assay: Analgesic activity in Swiss mouse assessed as increase in reaction time at 20 mg/kg, po after 30 mins by Eddy's hot plate technique
How it was run: (§1)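 Swiss mice of either sex, 25–35 g, placed one at a time on a hot plate held at 55 °C. End point is paw licking or jumping, whichever comes first, with a 15 s cut-off to avoid paw injury. Reaction time is recorded and reported as percent increase in reaction time.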

Mus musculus [2] = assay: Analgesic activity in Swiss mouse assessed as increase in reaction time at 20 mg/kg, po after 60 mins by Eddy's hot plate technique; how it was run: as §1
Mus musculus [3] = assay: Analgesic activity in Swiss mouse assessed as increase in reaction time at 20 mg/kg, po after 90 mins by Eddy's hot plate technique; how it was run: as §1
Candida albicans [4] = assay: Antifungal activity against Candida albicans at 10 ug/ml by paper disc method; conditions: read-out: IZ
Candida albicans [5] = assay: Antifungal activity against Candida albicans at 20 ug/ml by paper disc method; conditions: read-out: IZ
Candida albicans [6] = assay: Antifungal activity against Candida albicans at 30 ug/ml by paper disc method; conditions: read-out: IZ
Aspergillus niger [7] = assay: Antifungal activity against Aspergillus niger at 10 ug/ml by paper disc method; conditions: read-out: IZ
Aspergillus niger [8] = assay: Antifungal activity against Aspergillus niger at 20 ug/ml by paper disc method; conditions: read-out: IZ
Aspergillus niger [9] = assay: Antifungal activity against Aspergillus niger at 30 ug/ml by paper disc method; conditions: read-out: IZ
Escherichia coli [10] = assay: Antibacterial activity against Escherichia coli at 10 ug/ml by agar plate diffusion technique; conditions: read-out: IZ
Escherichia coli [11] = assay: Antibacterial activity against Escherichia coli at 20 ug/ml by agar plate diffusion technique; conditions: read-out: IZ
Escherichia coli [12] = assay: Antibacterial activity against Escherichia coli at 30 ug/ml by agar plate diffusion technique; conditions: read-out: IZ
Pseudomonas aeruginosa [13] = assay: Antibacterial activity against Pseudomonas aeruginosa at 10 ug/ml by agar plate diffusion technique; conditions: read-out: IZ
Pseudomonas aeruginosa [14] = assay: Antibacterial activity against Pseudomonas aeruginosa at 20 ug/ml by agar plate diffusion technique; conditions: read-out: IZ
Pseudomonas aeruginosa [15] = assay: Antibacterial activity against Pseudomonas aeruginosa at 30 ug/ml by agar plate diffusion technique; conditions: read-out: IZ
Bacillus subtilis [16] = assay: Antibacterial activity against Bacillus subtilis at 10 ug/ml by agar plate diffusion technique; conditions: read-out: IZ
Bacillus subtilis [17] = assay: Antibacterial activity against Bacillus subtilis at 20 ug/ml by agar plate diffusion technique; conditions: read-out: IZ
Bacillus subtilis [18] = assay: Antibacterial activity against Bacillus subtilis at 30 ug/ml by agar plate diffusion technique; conditions: read-out: IZ
Staphylococcus aureus [19] = assay: Antibacterial activity against Staphylococcus aureus at 10 ug/ml by agar plate diffusion technique; conditions: read-out: IZ
Staphylococcus aureus [20] = assay: Antibacterial activity against Staphylococcus aureus at 20 ug/ml by agar plate diffusion technique; conditions: read-out: IZ
Staphylococcus aureus [21] = assay: Antibacterial activity against Staphylococcus aureus at 30 ug/ml by agar plate diffusion technique; conditions: read-out: IZ
Rattus norvegicus [22] = assay: Antiinflammatory activity in Wistar Albino rat assessed as inhibition of carrageenan-induced paw oedema at 20 mg/kg after 1 hr relative to control
How it was run: (§2)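 Wistar albino rats, 150–200 g, six per group, dosed orally with a 20 mg/kg suspension; control gets 0.1 ml 1% gum acacia. After 30 min, 0.1 ml 1% carrageenan in saline is injected subplantar into the right hind paw. Paw volume is read by plethysmograph at 0–4 h. Inhibition = 100(1 − Vtest/Vcontrol) on mean volume increase.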

Rattus norvegicus [23] = assay: Antiinflammatory activity in Wistar Albino rat assessed as inhibition of carrageenan-induced paw oedema at 20 mg/kg after 2 hrs relative to control; how it was run: as §2
Rattus norvegicus [24] = assay: Antiinflammatory activity in Wistar Albino rat assessed as inhibition of carrageenan-induced paw oedema at 20 mg/kg after 3 hrs relative to control; how it was run: as §2
Rattus norvegicus [25] = assay: Antiinflammatory activity in Wistar Albino rat assessed as inhibition of carrageenan-induced paw oedema at 20 mg/kg after 4 hrs relative to control; how it was run: as §2

Structure (SMILES)	Activity (Mus musculus [1]) [%]	Activity (Mus musculus [2]) [%]	Activity (Mus musculus [3]) [%]	zone of inhibition at 10 µg/mL (Candida albicans [4]) [mm]	zone of inhibition at 20 µg/mL (Candida albicans [5]) [mm]	zone of inhibition at 30 µg/mL (Candida albicans [6]) [mm]	zone of inhibition at 10 µg/mL (Aspergillus niger [7]) [mm]	zone of inhibition at 20 µg/mL (Aspergillus niger [8]) [mm]	zone of inhibition at 30 µg/mL (Aspergillus niger [9]) [mm]	zone of inhibition at 10 µg/mL (Escherichia coli [10]) [mm]	zone of inhibition at 20 µg/mL (Escherichia coli [11]) [mm]	zone of inhibition at 30 µg/mL (Escherichia coli [12]) [mm]	zone of inhibition at 10 µg/mL (Pseudomonas aeruginosa [13]) [mm]	zone of inhibition at 20 µg/mL (Pseudomonas aeruginosa [14]) [mm]	zone of inhibition at 30 µg/mL (Pseudomonas aeruginosa [15]) [mm]	zone of inhibition at 10 µg/mL (Bacillus subtilis [16]) [mm]	zone of inhibition at 20 µg/mL (Bacillus subtilis [17]) [mm]	zone of inhibition at 30 µg/mL (Bacillus subtilis [18]) [mm]	zone of inhibition at 10 µg/mL (Staphylococcus aureus [19]) [mm]	zone of inhibition at 20 µg/mL (Staphylococcus aureus [20]) [mm]	also measured
Cc1occc1-c1nnc2sc(-c3cc(O)nc(O)c3)nn12	4.35	11.45	19.35	5.34	10	17.3	5.14	8.48	14.8	5.38	8.79	14.1	5.95	9.81	14.2	6.02	10.4	14.8	6.07	10.8	zone of inhibition at 30 µg/mL (Staphylococcus aureus [21]): 14.5 mm; inhibition in vivo at 20 mg/kg (Rattus norvegicus [22]): 6.25%; inhibition in vivo at 20 mg/kg (Rattus norvegicus [23]): 11.4%; inhibition in vivo at 20 mg/kg (Rattus norvegicus [24]): 16.5%; inhibition in vivo at 20 mg/kg (Rattus norvegicus [25]): 21.7%
COc1ccc2[nH]cc(Cc3nn4c(Cc5ccc(OC)c(OC)c5)nnc4s3)c2c1	11.92	19.06	28.32	4.12	8.3	10	4.24	8.1	10.4	4.72	8.49	12.9	4.9	8.42	12.3	4.92	8.18	13.7	4.82	8.39	zone of inhibition at 30 µg/mL (Staphylococcus aureus [21]): 13.6 mm; inhibition in vivo at 20 mg/kg (Rattus norvegicus [22]): 4.11%; inhibition in vivo at 20 mg/kg (Rattus norvegicus [23]): 11.6%; inhibition in vivo at 20 mg/kg (Rattus norvegicus [24]): 19.1%; inhibition in vivo at 20 mg/kg (Rattus norvegicus [25]): 29.6%
Cc1occc1-c1nnc2sc(-c3cc(-c4ccccc4)nc4ccccc34)nn12	4.86	14.48	21.1	6.27	14.8	19.4	5.92	11	17.7	7.64	13.2	17.4	7.12	12	17.3	6.16	11.8	16.9	6.18	12.7	zone of inhibition at 30 µg/mL (Staphylococcus aureus [21]): 17.5 mm; inhibition in vivo at 20 mg/kg (Rattus norvegicus [22]): 11.8%; inhibition in vivo at 20 mg/kg (Rattus norvegicus [23]): 14.5%; inhibition in vivo at 20 mg/kg (Rattus norvegicus [24]): 16.4%; inhibition in vivo at 20 mg/kg (Rattus norvegicus [25]): 24.4%
COc1ccc(Cl)c(-c2nnc3n2NC(c2ccco2)S3)c1 (stereo not given)	6.24	12.55	23.89	5.19	10.3	14.8	5.16	7.13	13.1	4.12	7.39	14.4	4.82	8.95	14.2	4.39	7.68	13.6	4.82	8.61	zone of inhibition at 30 µg/mL (Staphylococcus aureus [21]): 14.1 mm; inhibition in vivo at 20 mg/kg (Rattus norvegicus [22]): 13.9%; inhibition in vivo at 20 mg/kg (Rattus norvegicus [23]): 18.7%; inhibition in vivo at 20 mg/kg (Rattus norvegicus [24]): 23.1%; inhibition in vivo at 20 mg/kg (Rattus norvegicus [25]): 25.6%
COc1ccc(Cl)c(-c2nnc3n2NC(c2ccc([N+](=O)[O-])o2)S3)c1 (stereo not given)	5.71	14.1	23.45	5.58	11.3	15.2	5.32	9.72	14.5	5.21	10.1	15.1	4.88	7.36	13.2	5.12	8.71	13.6	5.2	8.82	zone of inhibition at 30 µg/mL (Staphylococcus aureus [21]): 14.2 mm; inhibition in vivo at 20 mg/kg (Rattus norvegicus [22]): 15.6%; inhibition in vivo at 20 mg/kg (Rattus norvegicus [23]): 18.5%; inhibition in vivo at 20 mg/kg (Rattus norvegicus [24]): 21.7%; inhibition in vivo at 20 mg/kg (Rattus norvegicus [25]): 24.2%
COc1ccc(Cc2nnc3n2NC(c2ccco2)S3)cc1OC (stereo not given)	5.36	17.26	25.11	5.48	10.4	14.7	4.8	6.96	12.3	4.29	7.49	14.2	3.73	7.11	12.7	3.8	6.65	12.2	3.7	7.31	zone of inhibition at 30 µg/mL (Staphylococcus aureus [21]): 11.8 mm; inhibition in vivo at 20 mg/kg (Rattus norvegicus [22]): 12%; inhibition in vivo at 20 mg/kg (Rattus norvegicus [23]): 17.5%; inhibition in vivo at 20 mg/kg (Rattus norvegicus [24]): 21.1%; inhibition in vivo at 20 mg/kg (Rattus norvegicus [25]): 24.6%
